TAAR1 antagonist: antagonists of human TAAR1; Q96RJ0; inhibition, % at 3 µM; hit rate 1.5% among 360,000; CHO RD-HGA16 TAAR1, Fluo-8 calcium fluorescence, antagonist;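 active = inhibition above a per-plate cutoff, the mean inhibition of test compounds on that plate plus 3 SD, cut at about 49% in these data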;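 note: 0% = DMSO plus EC80 beta-PEA response and 100% = DMSO alone without agonist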
Target sequence (Q96RJ0 whole entry, looked up): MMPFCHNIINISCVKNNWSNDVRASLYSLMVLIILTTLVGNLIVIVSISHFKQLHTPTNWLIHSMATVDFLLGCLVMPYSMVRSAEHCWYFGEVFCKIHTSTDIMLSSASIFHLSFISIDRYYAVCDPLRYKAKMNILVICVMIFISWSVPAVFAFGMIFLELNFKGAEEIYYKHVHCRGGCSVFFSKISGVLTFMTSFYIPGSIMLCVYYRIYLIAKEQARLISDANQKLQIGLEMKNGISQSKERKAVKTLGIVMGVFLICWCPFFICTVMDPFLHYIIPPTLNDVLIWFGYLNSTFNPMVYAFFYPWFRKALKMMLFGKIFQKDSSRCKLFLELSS
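Material: CHO RD-HGA16 cells bearing hTAAR1; compound dosing: one-point dosing, 3 µM nominal final; schedule: dye loading 75 min at 37 °C, then 30 min room temperature; measured by: calcium fluorescence with Fluo-8; control set: vehicle and agonist controls; replication: n of 1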
OXTR ag: activates the human oxytocin receptor | hit rate 0.32% among 320,000 | CHO-OTR cells, Fluo-8 calcium fluorescence; normalized: DMSO 0%, oxytocin 100% | activation, % at 3 µM;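 active = activation above the mean of all tested compounds plus 3 SD, cutoff set per screening run, cut at about 20% in these data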;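 note: peak over basal fluorescence ratio from a 100 s FLIPR kinetic read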
V1R ag counter: counter-screen for oxytocin receptor agonists: human V1a receptor agonists. P37288. CHO-V1R cells, Fluo-8 calcium fluorescence, agonist mode; 0% DMSO, 100% 3 nM vasopressin. activation, % at 3 µM. hit rate 0.25% among 320,000;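 active = activation above the mean activation of all tested compounds plus 3 SD, per screening run, cut at about 20% in these data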;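 note: signal is peak over basal fluorescence ratio across a 100 second FLIPR read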
OXTR potentiator: potentiates the human oxytocin receptor response. AID 2445. activation, % at 3 µM. CHO-OTR cells, Fluo-8 calcium fluorescence, potentiator mode; 0% = oxytocin EC15, 100% = EC100. hit rate 0.061% among 320,000;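 active = activation above that plate's cutoff, the mean activation of tested compounds plus 3 SD, cut at about 6.6% in these data, passing the limit was not always enough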;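 note: 100% uses oxytocin at 75 nM as the full agonist control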
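assay system = CHO-OTR cells, human receptor | schedule = compound 6 min at room temperature before oxytocin, 100 s read | detection = Fluo-8 intracellular calcium fluorescence, ex 470-495, em 515-575 nm | evaluation = normalized max/min fluorescence ratio, % activation | control set = EC15 oxytocin alone as 0%, 75 nM oxytocin (EC100) as 100%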
TAAR1 agonist: human TAAR1 agonism. hit rate 0.99% among 360,000. activation, % at 3 µM. CHO RD-HGA16 TAAR1, Fluo-8 calcium fluorescence; vehicle wells 0%, saturating PEA agonist 100%;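 active = activation above the mean activation of all test compounds in the run plus 3 SD, cut at about 38% in these data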
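System: CHO-derived RD-HGA16 cells with stable Gα16 and human TAAR1. Times: 17-24 h plating, Fluo-8 75 min 37 °C, 30 min RT. Measured by: calcium-sensitive Fluo-8 signal, excitation 470-495, emission 515-575 nm. Read-out basis: % activation relative to PEA EC100 response. Control set: DMSO and PEA EC100. Repeats: no replicates (n 1).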
nonsel antag count: nonselective antagonism, TAAR1 counter-screen; shares compounds with TAAR1 antagonist; counterscreen cell line, calcium fluorescence, antagonist mode; inhibition, % at 3 µM; hit rate 77% among 2,400; AID 651780; in the data active = inhibition above about 22%;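 note: CHO-Ga16 host cells stimulated with ATP at an EC80 level; 0% = agonist EC80 plus vehicle and 100% = vehicle without agonist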
TAAR1 ant conf: confirmation of human TAAR1 antagonists | shares compounds with TAAR1 antagonist | TAAR1-expressing cells, fluorescence antagonist read-out | inhibition, % at 3 µM | hit rate 40% among 2,400; in the data active = inhibition above about 49%;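 note: CHO-Ga16 host cells challenged with agonist PEA near its EC80; 0% = agonist at EC80 plus vehicle and 100% = vehicle with no agonist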
Ga16 ag counter: nonselective Ga16 agonism, counter-screen. activation, % at 3 µM. shares compounds with TAAR1 antagonist. AID 651953. hit rate 18% among 2,400. Ga16-expressing cells, calcium fluorescence, agonist counterscreen; in the data active = activation above about 12%;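 note: 0% = vehicle wells and 100% = saturating stimulus response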
TAAR1 ag count: activates human TAAR1 in antagonist counter-screen; shares compounds with TAAR1 antagonist; hTAAR1 cell line, fluorescence activation, agonist mode; activation, % at 3 µM; hit rate 2% among 2,400; AID 651955; in the data active = activation above about 37%;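 note: CHO cells stably expressing TAAR1 with calcium dye readout; 0% = DMSO vehicle and 100% = full agonist response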
The depositor's hits bear a star; . = no result given. The list is not random: actives were taken first. Their share in the collection is about 2.3%.

SMILES	TAAR1 antagonist	OXTR ag	V1R ag counter	OXTR potentiator	TAAR1 agonist	nonsel antag count	TAAR1 ant conf	Ga16 ag counter	TAAR1 ag count
CC(O)c1nc2ccccc2n1CCCCOc1ccccc1 (centres undefined)	-16	3	2	-4	4	.	.	.	.
Brc1ccc(NCc2cccc3ccccc23)nc1	19	-1	-1	-9	6	.	.	.	.
CCOc1ccc2oc(C(=O)N3CCN(c4ccccc4OCC)CC3)c(C)c2c1	60*	-2	-2	-8	3	20	43	2	11
CCc1nc(SCC(=O)N2CCN(c3ccccc3)CC2)c2oc3ccccc3c2n1	53*	1	1	-10	13	27*	47	6	5
COc1ccc(CN(C)C(=O)CNC(=O)c2sc3ccccc3c2Cl)c(OC)c1	17	.	.	.	0	.	.	.	.
CC(=O)c1c(C)[nH]c(C(=O)OCC(=O)Nc2ccc(Cl)c(S(=O)(=O)N(C)C)c2)c1C	68*	5	8	-7	12	28*	48	12*	11
Nc1c(S(=O)(=O)c2cccs2)c2nc3ccccc3nc2n1/N=C/c1cccc(O)c1	52*	2	1	-13	11	33*	52*	7	7
COc1cc2c(-c3ccccc3)c(C)oc2cc1/C=N/NC(N)=S	103*	-1	0	-11	-4	17	10	5	14
Cc1cc(C(=O)NCCN2C(=O)S/C(=C\c3cccs3)C2=O)ccc1[N+](=O)[O-]	57*	5	7	-14	12	38*	47	10	7
C=CCN(c1ccc(C(=O)Nc2cccc([N+](=O)[O-])c2)cc1)S(C)(=O)=O	12	2	2	-2	5	.	.	.	.
O=C1COc2ccc(S(=O)(=O)N3CCN(c4ccccc4)CC3)cc2N1	-14	3	4	-6	1	.	.	.	.
CCCCC1=C(C(=O)OCC)C(C(=O)OCC)Oc2ccccc21 (centres undefined)	-21	.	.	.	9	.	.	.	.
O=c1c2ccccc2nc(/C=C/c2cc(Br)ccc2O)n1CCCO	58*	6	5	-13	13	13	20	6	11
O=C(NCCc1ccc(F)cc1)C(=O)NCC1CCCN1S(=O)(=O)c1ccccc1 (centres undefined)	65*	-2	0	-11	16	27*	51*	10	14
Cc1cc(C)n2nc(C(=O)N/N=C/C=C/c3ccccc3)nc2n1	-7	1	0	3	0	.	.	.	.
COc1ccc(-c2[nH]ncc2CN2CCC(OCc3cccnc3)CC2)c(F)c1	7	0	1	-8	6	.	.	.	.
Cc1c(C(=O)NCc2ccc3c(c2)cc(C)n3C)cccc1[N+](=O)[O-]	67*	0	1	-10	10	30*	51*	7	8
COC(=O)c1cc2c(ccn2-c2ccc(F)cc2)n1Cc1cccc(OC)c1	-26	1	1	8	8	.	.	.	.
COc1ccc(S(=O)(=O)Nc2ccccc2C(=O)Nc2nc(-c3ccc(F)cc3)cs2)cc1OC	90*	16	11	-16	9	52*	61*	9	4
O=C(N/N=C/C=C/c1ccccc1[N+](=O)[O-])c1cc(-c2cccnc2)nc2ccccc12	59*	-1	0	-14	11	33*	43	4	-1
CCN(CC)c1ccc(C(=O)NNC(=O)CCNC(=O)c2ccccc2)cc1	2	0	0	-3	6	.	.	.	.
COc1ccc(OC)c(-c2cc(C(=O)N3CCN(c4ncccn4)CC3)c3ccccc3n2)c1	78*	-3	1	-2	11	28*	47	7	20
O=C(Nc1cc(C(F)(F)F)ccc1Cl)c1cccnc1	-12	-1	1	-6	0	.	.	.	.
CNC(=O)C(C)c1ncc(C(F)(F)F)cc1Cl (centres undefined)	98*	1	2	1	-3	2	-5	-1	-2
O=c1[nH]c2ccc(NC(=S)Nc3ccccc3)cc2[nH]1	-8	1	1	-10	7	.	.	.	.
SMILES	TAAR1 antagonist	OXTR ag	V1R ag counter	OXTR potentiator	TAAR1 agonist	nonsel antag count	TAAR1 ant conf	Ga16 ag counter	TAAR1 ag count
COc1cc(/C=N/NC(=O)c2ccccn2)ccc1OC(=O)c1ccc(Br)cc1	40	3	8	-11	2	.	.	.	.
O=C(NNc1c2ccccc2nc2ccccc12)c1ccccc1Cl	-10	0	1	-9	2	.	.	.	.
COc1ccc([C@H]2C[C@@H](n3cc(C4CC4)nn3)[C@H](O)CN2C(=O)c2cccs2)cc1	-4	.	.	.	2	.	.	.	.
O=C(Nc1nc(-c2ccccn2)cs1)C1COc2ccccc2O1 (centres undefined)	105*	0	3	-6	8	22*	33	6	3
O=C1COc2ccc(S(=O)(=O)CCC(=O)N3CCN(c4ccccc4)CC3)cc2N1	-14	2	0	-3	1	.	.	.	.
CCOc1cc(N2CCOCC2)c(OCC)cc1NC(=O)CSc1nnc(N)s1	100*	0	0	0	-2	7	-4	4	4
Cc1cccc(N(Cc2ccccc2)C(=O)c2cccc(S(=O)(=O)N3CC(C)OC(C)C3)c2)c1 (centres undefined)	-25	-1	0	-9	-2	.	.	.	.
O=C(COc1ccccc1)Nc1cccc(-c2nnc(-c3ccccc3)o2)c1	67*	-1	1	-2	13	38*	51*	8	4
COc1ccccc1N(C)S(=O)(=O)c1ccc(C(=O)Nc2cccc(Br)c2)cc1	70*	3	4	-9	6	36*	38	7	2
CCSC(=Nc1ccccc1)N1CCOCC1	-7	0	2	-4	1	.	.	.	.
COc1cc(C)ccc1NC(=O)Cc1csc(NC(=O)Nc2ccccc2OC)n1	66*	2	0	-13	11	34*	53*	9	10
CC[C@@H]1C(c2ccc(F)cc2)=NN(c2ccc(Br)cc2)[C@H]1C(=O)N1CCOC1=O	8	.	.	.	0	.	.	.	.

Screens as filed in PubChem.
